Measured values taken from ChEMBL document CHEMBL1649139, “A novel gene, erm(41), confers inducible macrolide resistance to clinical isolates of Mycobacterium abscessus but is absent from Mycobacterium chelonae” (2009).

Legend:
Type in all cases: functional
[1] = system: Mycobacteroides abscessus; assay: Antimicrobial activity against Mycobacterium abscessus isolate MAB30 at day 14 preincubated with 0.1 ug/ml for 3 days by broth microdilution method
Summary of the method: (§1)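 Clarithromycin MIC by CLSI-conforming broth microdilution. Before testing, cultures were preincubated for 3 days, either in medium alone or in clarithromycin or erythromycin (tested range 0.01–1 μg/ml). Preincubation ran for at least two generations, judged by turbidity increase. Plates were read on day 3 and on extended incubation at days 5 to 14.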

[2] = system: Mycobacteroides abscessus; assay: Antimicrobial activity against Mycobacterium abscessus isolate MC958 at day 9 by broth microdilution method; conditions: isolate MC958, 216 h
[3] = system: Mycobacteroides abscessus; assay: Antimicrobial activity against Mycobacterium abscessus isolate MC723 at day 3 by broth microdilution method; conditions: isolate MC723, 72 h
Summary of the method: (§2)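 Clarithromycin MIC by broth microdilution following CLSI guidelines. Before testing, organisms were preincubated for 3 days in medium alone or in clarithromycin or erythromycin (0.01–1 μg/ml), long enough for at least two generations judged by turbidity increase. MICs were read on day 3 and again on extended incubation out to day 14.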

[4] = system: Mycobacteroides abscessus; assay: Antimicrobial activity against Mycobacterium abscessus isolate MC1448 at day 9 preincubated with 0.1 ug/ml erythromycin for 3 days by broth microdilution method; summary of the method: as §2
[5] = system: Mycobacteroides abscessus; assay: Antimicrobial activity against Mycobacterium abscessus isolate MC723 at day 14 by broth microdilution method; conditions: isolate MC723, 336 h; summary of the method: as §2
[6] = system: Mycobacteroides abscessus; assay: Antimicrobial activity against Mycobacterium abscessus isolate MAB30 at day 7 preincubated with 0.1 ug/ml for 3 days by broth microdilution method; summary of the method: as §1
[7] = system: Mycobacteroides abscessus; assay: Antimicrobial activity against Mycobacterium abscessus isolate MC879-2 at day 9 by broth microdilution method; conditions: isolate MC879-2, 216 h
[8] = system: Mycobacteroides abscessus; assay: Antimicrobial activity against Mycobacterium abscessus isolate MC720 at day 9 preincubated with 0.1 ug/ml for 3 days by broth microdilution method; summary of the method: as §2

## CC[C@H]1OC(=O)[C@H](C)[C@@H](O[C@H]2C[C@@](C)(OC)[C@@H](O)[C@H](C)O2)[C@H](C)[C@@H](O[C@@H]2O[C@H](C)C[C@H](N(C)C)[C@H]2O)[C@](C)(OC)C[C@@H](C)C(=O)[C@H](C)[C@@H](O)[C@]1(C)O [CLARITHROMYCIN]
[1]
  MIC: ≤ 0.5 µg/mL
[2]
  MIC: > 32 µg/mL
[3]
  MIC: ≤ 0.5 µg/mL
[4]
  MIC: > 32 µg/mL
[5]
  MIC: > 32 µg/mL
[6]
  MIC: ≤ 0.5 µg/mL
[7]
  MIC: > 32 µg/mL
[8]
  MIC: > 32 µg/mL
